# Assay results published in ChEMBL document CHEMBL4251640, “Antimalarial naphthoquinones. Synthesis via click chemistry, in vitro activity, docking to PfDHODH and SAR of lapachol-based compounds” (Eur J Med Chem, 2018).
# How the values were obtained:
# Plasmodium falciparum = assay: Antimalarial activity against chloroquine-resistant/mefloquine-sensitive Plasmodium falciparum W2 ring stage forms infected in human erythrocytes assessed as reduction in parasite growth after 48 hrs by parasite LDH release assay; assay type: functional, organism-based; settings: W2, 48 h
# Method in brief: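 Sorbitol-synchronized ring-stage parasites in human erythrocytes (culture kept at 37 °C, candle jar, RPMI with hypoxanthine, HEPES, 10% human plasma) plated at 2% parasitemia, 1% hematocrit with drugs diluted from DMSO stock. Incubated 48 h, frozen -20 °C 24 h, thawed. Lysate given Malstat plus NBT/PES for 1 h at 37 °C in the dark, A570 read. Triplicates. IC50 from sigmoidal dose-response fit versus drug-free controls.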
# [1] = Selectivity index, CC50 for human HepG2 cells to IC50 for chloroquine-resistant/mefloquine-sensitive Plasmodium falciparum W2 ring stage forms; assay type: toxicity; settings: read-out: Ratio CC50/IC50
# Method in brief: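 HepG2 cytotoxicity: cells in RPMI 1640 with 5% FBS, trypsinized and plated. Compounds at 0.02% DMSO final, four serial-dilution concentrations, 24 h at 37 °C. MTT added for 90 min, formazan dissolved in DMSO, read at 570 nm. Duplicates. CC50 taken as the concentration killing 50% of cells. SI = CC50/IC50 against W2, with IC50 from the 48 h pLDH assay.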
# [2] = Cytotoxicity against human HepG2 cells assessed as reduction in cell viability after 24 hrs by MTT assay; assay type: cell-based
# Method in brief: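 HepG2 hepatoma cells kept at 37 °C, 5% CO2 in RPMI 1640 with 5% FBS, penicillin and streptomycin; trypsinized and plated in 96-well plates. Samples diluted in medium at 0.02% DMSO final, four serial concentrations; 24 h at 37 °C, then MTT (5 mg/ml in PBS) 90 min, formazan dissolved in DMSO, absorbance 570 nm. Duplicate; CC50 = concentration killing 50% of cells.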
SMILES,IC50 (Plasmodium falciparum),selectivity ratio [1],CC50 at 24 h [2]
CC(C)=CCC1=C(OCc2cn(-c3ccc(C#N)cc3)nn2)C(=O)c2ccccc2C1=O,8.4 µM,84.2,707 µM
CCN(CC)CCCC(C)Nc1ccnc2cc(Cl)ccc12 (stereo unspecified) [CHLOROQUINE],,,393 µM
CC(C)=CCC1=C(OCc2cn(C3CCN(C(=O)OC(C)(C)C)CC3)nn2)C(=O)c2ccccc2C1=O,4 µM,34,136 µM
O=C1C(O)=C([C@H]2CC[C@H](c3ccc(Cl)cc3)CC2)C(=O)c2ccccc21 [ATOVAQUONE],0.00122 µM,> 328,> 40 µM
CC(C)=CCC1=C(OCc2cn(-c3cccnc3)nn2)C(=O)c2ccccc2C1=O,5.2 µM,198,1030 µM
CC(C)=CCC1=C(O)C(=O)c2ccccc2C1=O [LAPACHOL],124 µM,> 33.4,> 4130 µM
CC(C)=CCC1=C(OCc2cn(-c3ccccc3C)nn2)C(=O)c2ccccc2C1=O,18.8 to 19.4 µM,13.6,256 µM
COc1ccc(-n2cc(COC3=C(CC=C(C)C)C(=O)c4ccccc4C3=O)nn2)cc1,14.2 µM,14.1,200 µM
CC(C)=CCC1=C(OCc2cn(-c3ccc([N+](=O)[O-])cc3)nn2)C(=O)c2ccccc2C1=O,11.7 µM,46.1,540 µM
C#CCOC1=C(CC=C(C)C)C(=O)c2ccccc2C1=O,8.2 µM,113,924 µM
COc1cc([N+](=O)[O-])ccc1-n1cc(COC2=C(CC=C(C)C)C(=O)c3ccccc3C2=O)nn1,4.1 µM,171,701 µM
CC(C)=CCC1=C(OCc2cn(Cc3ccccc3)nn2)C(=O)c2ccccc2C1=O,7.8 µM,53,414 µM
CC(C)=CCC1=C(OCc2cn(-c3ccnc4cc(Cl)ccc34)nn2)C(=O)c2ccccc2C1=O,15.1 µM,129,1940 µM
CC(C)=CCC1=C(OCc2cn(C3CCNCC3)nn2)C(=O)c2ccccc2C1=O,4.6 µM,124,570 µM
CC(C)=CCC1=C(OCc2cn(-c3cccc(F)c3)nn2)C(=O)c2ccccc2C1=O,8.4 µM,31.5,265 µM
CC(C)=CCC1=C(OCc2cn(Cc3ccccn3)nn2)C(=O)c2ccccc2C1=O,8.7 µM,75.6,658 µM
CC(C)=CCC1=C(OCc2cn(-c3ccc(Cl)cc3)nn2)C(=O)c2ccccc2C1=O,9.8 µM,118,1150 µM
CC(C)=CCC1=C(OCc2cn(-c3ccccc3)nn2)C(=O)c2ccccc2C1=O,19.1 µM,5.2,100 µM
CC(C)=CCC1=C(OCc2cn(-c3ccc(S(N)(=O)=O)cc3)nn2)C(=O)c2ccccc2C1=O,> 105 µM,< 4.6,483 µM
CC(C)=CCC1=C(OCc2cn(C3C[C@@H](CO)O[C@H]3n3cc(C)c(=O)[nH]c3=O)nn2)C(=O)c2ccccc2C1=O (stereo partly specified),13.6 µM,4.5,60.7 µM
COc1ccc(-n2cc(COC3=C(CC=C(C)C)C(=O)c4ccccc4C3=O)nn2)c([N+](=O)[O-])c1,8.2 µM,64.8,532 µM
